Measured values gathered from unrelated publications.
Protocols differ between the studies behind these lines.
Observed: enzyme activity
Action: inhibitor
SRC: Proto-oncogene tyrosine-protein kinase Src (SRC, Homo sapiens, UniProt P12931)
SRC T341M: Proto-oncogene tyrosine-protein kinase Src (SRC, Homo sapiens, UniProt P12931, T341M)

CC(C)(C)c1nc(-c2cccc(NS(=O)(=O)c3c(F)cccc3F)c2F)c(-c2ccnc(N)n2)s1 — remaining activity (SRC; radiometric; 1 µM): 68%
FC(F)c1nc2ccccc2n1-c1nc(N2CCOCC2)nc(N2CCOCC2)n1 — remaining activity (SRC; 10 µM): 104%
Nc1ncnc2occ(-c3ccc(NC(=O)Nc4cc(C(F)(F)F)ccc4F)cc3)c12 — remaining activity (SRC; 20 µM): 0.2%
Nc1nc(Nc2ccccc2)sc1C(=O)c1c(F)cccc1F — remaining activity (SRC; 10 µM): 47%
Cc1[nH]c(/C=C2\C(=O)Nc3ccc(F)cc32)c(C)c1C(=O)N[C@H]1CCN(C(=O)N(C)C)C1 — remaining activity (SRC; 0.1 µM): 109%
CC(C)(O)[C@H]1CC[C@H](Nc2ccc3ncc(-c4cccc(C(F)(F)F)c4)n3n2)CC1 — remaining activity (SRC; 1 µM): 27.9%
Cc1ccc(C(=O)Nc2ccc(CN3CCN(C)CC3)c(C(F)(F)F)c2)cc1C#Cc1cnc2cccnn12 — remaining activity (SRC; 23.5 nM): 12%
O=C(Nc1cnn(-c2csc(C(=O)NC3COC3)c2)c1)Nc1c(F)cccc1Cl — remaining activity (SRC; 5 µM): 98.4%
Cc1cnc(NC2CCOCC2)nc1-n1cnc(C(=O)NC(CN)c2cc(F)cc(Cl)c2)c1 (stereo not drawn) — remaining activity (SRC T341M; radiometric; 1 µM): 103%
COc1cc(Nc2cnc(C#N)c(O[C@H](C)CN(C)C)n2)ncc1-c1cnn(C)c1 — remaining activity (SRC; radiometric; 10 µM): 72%
Cc1ccc(NC(=O)c2ccc(C)c(C(F)(F)F)c2)cc1C#Cc1nn(C2CCC(O)CC2)c2ncnc(N)c12 (stereo not drawn) — remaining activity (SRC T341M; 10 µM): 20%
Nc1nc(NC2CCCCC2)sc1C(=O)c1ccccc1 — remaining activity (SRC; 10 µM): 99%
